Measurements taken from ChEMBL document CHEMBL1938337, “Discovery of novel, potent, and selective inhibitors of 3-phosphoinositide-dependent kinase (PDK1)” (J Med Chem, 2011).

Columns and labels:
[1] = biological target: T1, Serine/threonine-protein kinase Chk1 (Homo sapiens) (UniProt O14757); experiment: Inhibition of CHEK1 at 1 uM
T1 sequence (whole entry): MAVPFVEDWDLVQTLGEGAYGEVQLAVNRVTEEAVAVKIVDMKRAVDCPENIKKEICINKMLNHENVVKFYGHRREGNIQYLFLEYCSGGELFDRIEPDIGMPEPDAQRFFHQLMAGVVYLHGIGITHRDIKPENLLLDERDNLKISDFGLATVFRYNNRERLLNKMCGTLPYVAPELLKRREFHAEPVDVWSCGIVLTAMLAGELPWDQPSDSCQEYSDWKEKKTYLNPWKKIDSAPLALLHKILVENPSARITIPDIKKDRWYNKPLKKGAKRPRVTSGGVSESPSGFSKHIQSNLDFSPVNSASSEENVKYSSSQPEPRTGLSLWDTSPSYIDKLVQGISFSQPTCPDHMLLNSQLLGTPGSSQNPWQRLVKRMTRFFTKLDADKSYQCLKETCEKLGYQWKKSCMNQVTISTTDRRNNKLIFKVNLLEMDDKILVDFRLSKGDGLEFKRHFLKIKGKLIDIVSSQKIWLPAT

[2] = biological target: Cyclin-dependent kinase 2/cyclin A (Homo sapiens) (UniProt P24941+P20248+P78396); experiment: Inhibition of CDK2/cyclinA at 1 uM; assay type: protein-complex assay
[3] = biological target: Phosphatidylinositol 4,5-bisphosphate 3-kinase catalytic subunit alpha isoform (Mus musculus, UniProt P42337); experiment: Inhibition of mouse PI3Kalpha after 30 mins by fluorescence polarization assay
Outline: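 Mouse PI3Kα 0.5 nM with 30 μM PIP₂, 5 mM MgCl₂, 200 μM ATP, 30 min at room temperature (~22 °C); stopped with 10 mM EDTA. Then 3 min with detector mix of 480 nM GST-Grp1 PH domain and 12 nM TAMRA-PIP₃. Fluorescence polarization read in 50 mM Hepes pH 7.4, 150 mM NaCl, 5 mM DTT, 0.05% CHAPS. Duplicate points, nonlinear regression fit.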

[4] = biological target: MAP kinase-activated protein kinase 2 (Homo sapiens) (UniProt P49137); experiment: Inhibition of MAPKAPK2 at 1 uM
[5] = biological target: cAMP-dependent protein kinase catalytic subunit alpha (Homo sapiens) (UniProt P17612); experiment: Inhibition of PRKACA at 1 uM
[6] = system: NCI-H460; experiment: Antiproliferative activity against human H460 cells after 72 hrs by resazurin reduction assay; assay type: functional, cell-based; conditions: NCI-H460, 72 h
Outline: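 Cells seeded at 3,000 per well, left to adhere overnight, then given inhibitor as a 3-fold serial dilution from 0.0169 nM to 10 μM. After 72 h, 250 μg/mL resazurin was added, followed by 6 h more at 37 °C. Fluorescence was read at ex 560 / em 590 nm.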

[7] = biological target: T2, 3-phosphoinositide-dependent protein kinase 1 (Homo sapiens, UniProt O15530); experiment: Inhibition of recombinant human His-tagged PDK1 catalytic domain using Ac-Sox-PKTFCGTPEYLAPEVRREPRILSEEEQEMFRDFDYIAD-NH2 as substrate by fluorescence-based spectrophotometry
T2 sequence (O15530 whole entry): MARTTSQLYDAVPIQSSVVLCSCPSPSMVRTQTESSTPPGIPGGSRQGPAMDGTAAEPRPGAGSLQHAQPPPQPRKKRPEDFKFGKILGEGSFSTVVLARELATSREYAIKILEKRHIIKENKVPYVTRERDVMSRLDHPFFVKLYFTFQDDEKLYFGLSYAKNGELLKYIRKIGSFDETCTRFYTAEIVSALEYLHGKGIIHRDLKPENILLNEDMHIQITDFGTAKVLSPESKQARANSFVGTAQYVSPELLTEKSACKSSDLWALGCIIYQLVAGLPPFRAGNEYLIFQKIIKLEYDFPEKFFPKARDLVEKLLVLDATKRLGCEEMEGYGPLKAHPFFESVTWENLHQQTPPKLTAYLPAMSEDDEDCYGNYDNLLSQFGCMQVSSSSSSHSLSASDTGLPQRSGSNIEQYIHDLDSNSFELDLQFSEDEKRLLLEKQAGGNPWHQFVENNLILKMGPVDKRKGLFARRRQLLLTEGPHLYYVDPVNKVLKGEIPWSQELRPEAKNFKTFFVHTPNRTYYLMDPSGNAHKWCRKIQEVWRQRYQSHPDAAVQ

[8] = biological target: Epidermal growth factor receptor (Homo sapiens) (UniProt P00533); experiment: Inhibition of EGFR at 1 uM
[9] = biological target: Serine/threonine-protein kinase 26 (Homo sapiens) (UniProt Q9P289); experiment: Inhibition of MST4 at 1 uM
Sequence of Serine/threonine-protein kinase 26 (Homo sapiens) (Q9P289 2-416 limits assumed): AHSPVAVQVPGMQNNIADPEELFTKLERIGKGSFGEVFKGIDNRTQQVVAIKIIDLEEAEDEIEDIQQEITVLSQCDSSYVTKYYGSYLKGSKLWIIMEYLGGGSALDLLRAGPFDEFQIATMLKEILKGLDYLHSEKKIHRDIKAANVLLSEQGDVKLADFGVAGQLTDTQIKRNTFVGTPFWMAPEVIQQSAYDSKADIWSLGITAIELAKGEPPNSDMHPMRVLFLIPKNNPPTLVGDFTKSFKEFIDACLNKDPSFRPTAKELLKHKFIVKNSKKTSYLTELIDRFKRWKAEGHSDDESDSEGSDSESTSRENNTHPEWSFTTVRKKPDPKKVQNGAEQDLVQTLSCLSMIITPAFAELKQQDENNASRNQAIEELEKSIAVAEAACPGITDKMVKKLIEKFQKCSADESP

Sequence of MAP kinase-activated protein kinase 2 (Homo sapiens) (P49137 whole entry, looked up): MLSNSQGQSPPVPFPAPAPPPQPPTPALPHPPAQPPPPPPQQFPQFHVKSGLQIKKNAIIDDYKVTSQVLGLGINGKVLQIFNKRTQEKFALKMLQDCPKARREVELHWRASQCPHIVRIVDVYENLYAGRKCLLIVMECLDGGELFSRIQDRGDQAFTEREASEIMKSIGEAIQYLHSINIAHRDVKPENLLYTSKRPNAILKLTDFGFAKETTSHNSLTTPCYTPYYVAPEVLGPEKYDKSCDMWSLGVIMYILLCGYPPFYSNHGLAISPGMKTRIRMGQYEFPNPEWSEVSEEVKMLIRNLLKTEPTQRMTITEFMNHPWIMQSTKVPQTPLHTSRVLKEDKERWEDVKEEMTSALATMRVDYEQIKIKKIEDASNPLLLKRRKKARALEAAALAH
Sequence of Epidermal growth factor receptor (Homo sapiens) (P00533 whole entry): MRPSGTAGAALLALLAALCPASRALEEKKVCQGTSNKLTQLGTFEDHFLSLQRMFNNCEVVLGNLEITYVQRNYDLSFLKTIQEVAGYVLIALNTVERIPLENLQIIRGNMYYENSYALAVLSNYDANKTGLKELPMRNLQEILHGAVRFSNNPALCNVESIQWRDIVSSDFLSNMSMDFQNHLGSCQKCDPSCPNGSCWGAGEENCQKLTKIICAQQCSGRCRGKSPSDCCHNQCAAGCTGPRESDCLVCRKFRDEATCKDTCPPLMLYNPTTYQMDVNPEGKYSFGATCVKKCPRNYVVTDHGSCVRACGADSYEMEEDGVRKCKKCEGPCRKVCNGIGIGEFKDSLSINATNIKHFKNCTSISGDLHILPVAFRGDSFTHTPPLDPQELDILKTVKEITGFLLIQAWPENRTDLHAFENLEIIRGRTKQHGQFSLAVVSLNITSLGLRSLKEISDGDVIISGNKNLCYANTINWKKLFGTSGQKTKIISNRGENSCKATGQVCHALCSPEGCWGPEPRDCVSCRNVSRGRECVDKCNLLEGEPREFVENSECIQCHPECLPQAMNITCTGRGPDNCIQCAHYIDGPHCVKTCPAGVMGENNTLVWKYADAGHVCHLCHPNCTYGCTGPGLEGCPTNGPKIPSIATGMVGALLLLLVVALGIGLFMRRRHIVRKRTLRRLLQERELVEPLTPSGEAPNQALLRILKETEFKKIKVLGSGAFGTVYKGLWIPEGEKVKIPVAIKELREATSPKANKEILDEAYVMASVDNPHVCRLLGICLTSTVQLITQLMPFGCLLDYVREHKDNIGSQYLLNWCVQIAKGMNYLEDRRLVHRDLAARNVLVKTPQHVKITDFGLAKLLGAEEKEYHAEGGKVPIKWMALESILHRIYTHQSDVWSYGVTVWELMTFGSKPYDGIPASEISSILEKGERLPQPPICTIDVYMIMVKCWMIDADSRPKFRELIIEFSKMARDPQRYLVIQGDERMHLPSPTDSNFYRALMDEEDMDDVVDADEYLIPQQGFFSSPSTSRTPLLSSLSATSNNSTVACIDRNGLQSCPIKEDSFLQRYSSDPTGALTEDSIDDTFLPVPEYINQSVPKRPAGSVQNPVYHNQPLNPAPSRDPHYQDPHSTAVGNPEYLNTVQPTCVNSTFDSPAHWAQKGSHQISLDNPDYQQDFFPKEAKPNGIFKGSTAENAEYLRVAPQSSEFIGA
Sequence of Phosphatidylinositol 4,5-bisphosphate 3-kinase catalytic subunit alpha isoform (P42337 whole entry, the tested form may be a part, canonical isoform): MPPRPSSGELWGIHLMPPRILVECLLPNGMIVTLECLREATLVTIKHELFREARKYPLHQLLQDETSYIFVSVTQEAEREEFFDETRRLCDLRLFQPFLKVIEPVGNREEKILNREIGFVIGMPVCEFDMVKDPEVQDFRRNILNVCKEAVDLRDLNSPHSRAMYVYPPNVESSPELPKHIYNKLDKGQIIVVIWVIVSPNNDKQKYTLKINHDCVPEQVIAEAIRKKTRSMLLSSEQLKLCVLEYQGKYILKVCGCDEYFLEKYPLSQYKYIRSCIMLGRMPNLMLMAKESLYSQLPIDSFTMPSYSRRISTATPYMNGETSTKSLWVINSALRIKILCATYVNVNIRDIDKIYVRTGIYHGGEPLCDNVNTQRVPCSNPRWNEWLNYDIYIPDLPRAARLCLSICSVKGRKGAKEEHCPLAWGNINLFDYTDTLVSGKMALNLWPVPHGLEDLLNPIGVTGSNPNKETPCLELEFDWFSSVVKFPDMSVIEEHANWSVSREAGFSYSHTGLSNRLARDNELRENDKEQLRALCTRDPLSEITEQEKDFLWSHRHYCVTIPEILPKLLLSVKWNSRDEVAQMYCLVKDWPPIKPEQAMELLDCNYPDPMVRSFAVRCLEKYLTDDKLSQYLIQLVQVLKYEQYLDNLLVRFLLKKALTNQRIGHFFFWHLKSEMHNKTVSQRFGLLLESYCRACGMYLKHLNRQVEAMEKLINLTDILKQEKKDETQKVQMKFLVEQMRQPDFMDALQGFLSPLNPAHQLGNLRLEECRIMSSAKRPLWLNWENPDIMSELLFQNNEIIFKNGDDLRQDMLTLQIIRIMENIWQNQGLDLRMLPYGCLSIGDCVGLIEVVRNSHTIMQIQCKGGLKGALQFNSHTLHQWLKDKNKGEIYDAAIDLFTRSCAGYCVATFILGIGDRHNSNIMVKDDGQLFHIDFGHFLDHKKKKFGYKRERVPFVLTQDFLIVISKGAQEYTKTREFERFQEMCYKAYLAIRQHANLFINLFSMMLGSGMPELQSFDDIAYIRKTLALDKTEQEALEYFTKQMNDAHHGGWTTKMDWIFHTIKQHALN

inhibition [1] [%]	inhibition [2] [%]	Ki [3] [nM]	inhibition [4] [%]	inhibition [5] [%]	EC50 [6] [nM]	Ki [7] [nM]	inhibition [8] [%]	inhibition [9] [%]	SMILES
38	44	130	6	74	700	0.7	7	4	CC(C)n1cc(C(=O)c2cncc(N[C@@H]3CCN(C=O)[C@@H]3c3ccc(F)cc3)n2)c2c(N)ncnc21
7	12	1900	6	30	1700	1.4	-2	-6	CC(=O)N1CC[C@@H](Nc2cncc(C(=O)c3cn(C(C)C)c4ncnc(N)c34)n2)[C@H]1c1ccccc1
24	34	1300	2	58	1900	1.4	1	8	CC(=O)N1CC[C@@H](Nc2cncc(C(=O)c3cn(C(C)C)c4ncnc(N)c34)n2)[C@H]1c1ccc(F)cc1
